Measured values gathered from unrelated publications.
TYK2 JH1: Non-receptor tyrosine-protein kinase TYK2, JH1 (TYK2, Homo sapiens, UniProt P29597)
TYK2 JH2: Non-receptor tyrosine-protein kinase TYK2, JH2 (TYK2, Homo sapiens, UniProt P29597)
TYK2: Non-receptor tyrosine-protein kinase TYK2 (TYK2, Homo sapiens, UniProt P29597)

CC1CCCN1c1nccc(-c2cnn3ncccc23)n1 (stereo not shown)  remaining binding (TYK2 JH1; cell-free assay; competition with immobilised ligand; 1 µM): 100%
CNC(=O)[C@@H]1CC[C@@H](n2c(-c3ccc4cnccc4c3)nc3ccc(C(=O)NCc4cccc(C(N)=O)c4)cc32)C1  remaining binding (TYK2 JH2; binding; competition with immobilised ligand; 1 µM): 100%
Cc1cnc(Nc2ccc(C(=O)N3CCC(N4CCCC4)CC3)cc2)nc1-c1cc2ccccc2s1  remaining binding (TYK2 JH1; binding; competition with immobilised ligand; 1 µM): 6.7%
COc1ccnn2ncc(-c3ccnc(N(C)C)n3)c12  remaining binding (TYK2; binding; 1 µM): 68%
Nc1ncc2c(n1)-c1c([nH]c3ccc(C#CC4CC4)cc13)CCCC2  remaining binding (TYK2 JH1; binding; competition with immobilised ligand; 1 µM): 86%
COc1cc(-c2cn(C3CCc4c(F)cccc4N(CC(F)(F)F)C3=O)nn2)ccc1-n1cnc(C)c1 (stereo not shown)  remaining binding (TYK2 JH2; cell-free assay; competition with immobilised ligand; 1 µM): 100%
CN(CCCC(F)(F)F)c1nccc(-c2cnn3ncccc23)n1  remaining binding (TYK2 JH1; cell-free assay; competition with immobilised ligand; 1 µM): 100%
COc1ccc2cc(OCC3(C(=O)O)CN(C(=O)c4ccc(F)cc4)C3)ccc2c1  remaining binding (TYK2 JH2; cell-free assay; competition with immobilised ligand; 1 µM): 100%
O=C(c1ccc(Nc2nccc(-c3cc4ccccc4s3)n2)cc1)N1CCC(N2CCCC2)CC1  remaining binding (TYK2 JH1; binding; competition with immobilised ligand; 1 µM): 13%
FC(F)(F)Oc1cccc(-c2cnc3ccc(-c4ccncc4)nn23)c1  remaining binding (TYK2 JH1; binding; competition with immobilised ligand; 5 µM): 53%
CN(C)c1nccc(-c2cnn3ncccc23)n1  remaining binding (TYK2 JH1; cell-free assay; competition with immobilised ligand; 1 µM): 51%
O=C(NCCCN1CCOCC1)c1ccc(Nc2nccc(-c3cc4ccccc4s3)n2)cc1  remaining binding (TYK2 JH1; binding; competition with immobilised ligand; 1 µM): 11%
CCCOc1ccc([C@H]2[C@H](C(=O)O)[C@@H](c3ccc4c(c3)OCO4)CN2CC(=O)Nc2c(CC)cccc2CC)cc1  remaining binding (TYK2 JH2; cell-free assay; competition with immobilised ligand; 1 µM): 80%
C[C@@H]1CN(c2ccc3ncc(-c4ccc5[nH]nc(C6CC6)c5c4)n3n2)C[C@H](C)O1  remaining binding (TYK2; binding; competition with immobilised ligand; 50 nM): 88%
O=C(Nc1c[nH]nc1C(=O)NC1CCNCC1)c1cc(F)cc(F)c1  remaining binding (TYK2 JH1; binding; competition with immobilised ligand; 1 µM): 100%
COc1cnc(Nc2cccc(S(N)(=O)=O)c2)nc1N1CCN(c2ccccc2)C(=O)C1  remaining binding (TYK2 JH2; binding; competition with immobilised ligand; 1 µM): 13%
CCN1CCN(Cc2ccc(C(=O)Nc3ccc(C)c(Oc4ccc5c(c4)CC(=O)N5)c3)cc2C(F)(F)F)CC1  remaining binding (TYK2 JH1; binding; competition with immobilised ligand; 1 µM): 100%
COc1cnc(Nc2cccc(S(N)(=O)=O)c2)nc1N1CCN(c2ccccc2)CC1  remaining binding (TYK2 JH1; binding; competition with immobilised ligand; 1 µM): 53%
COc1ccc2c(c1)O[C@H](c1ccc(OC)c(OC)c1)C[C@@H]2NC(=O)C1(c2ccc3c(c2)OC(F)(F)O3)CC1  remaining binding (TYK2 JH2; cell-free assay; competition with immobilised ligand; 1 µM): 100%
O=C(NCCCN1CCOCC1)c1ccc(Nc2ncc(Cl)c(-c3ccc(Cl)s3)n2)cc1  remaining binding (TYK2 JH2; binding; competition with immobilised ligand; 1 µM): 5.3%
C[C@H](NC(=O)c1cnc2n1[C@](C)(Cc1ccc(C#N)cc1)C(=O)N2c1cc(Cl)c(F)c(Cl)c1)C(=O)NC1(c2ccccn2)CC1  remaining binding (TYK2 JH2; cell-free assay; competition with immobilised ligand; 1 µM): 100%
F[C@@H]1CCN(c2nccc(-c3cnn4ncccc34)n2)C1  remaining binding (TYK2; binding; 1 µM): 100%
O=C(NCC1CCOCC1)c1n[nH]cc1NC(=O)c1c(F)cccc1F  remaining binding (TYK2 JH2; binding; competition with immobilised ligand; 1 µM): 59%
CN1CCN(c2ccc(Nc3nccc(-c4ccccc4)n3)cc2C(F)(F)F)CC1  remaining binding (TYK2; binding; 10 µM): 0%
O=C(c1ccc(Nc2ncc(Cl)c(-c3ccc(Cl)s3)n2)cc1)N1CCC(N2CCCC2)CC1  remaining binding (TYK2 JH2; binding; competition with immobilised ligand; 1 µM): 0.2%
N[C@H]1CCN(c2nccc(-c3cnn4ncccc34)n2)C1  remaining binding (TYK2; binding; 1 µM): 78%
c1cncc(-c2cccc(Nc3nccc(NC4CCCCC4)n3)c2)c1  remaining binding (TYK2 JH1; binding; competition with immobilised ligand; 10 µM): 0.2%
Cc1noc([C@H]2C[C@@H](c3ccc(C(F)(F)F)cc3)CN(C(=O)N3CCS(=O)(=O)C3)C2)n1  remaining binding (TYK2 JH1; cell-free assay; competition with immobilised ligand; 1 µM): 100%
O=C(c1ccc(Nc2ncc(Cl)c(-c3cc4ccccc4s3)n2)cc1)N1CCC(N2CCCC2)CC1  remaining binding (TYK2 JH1; binding; competition with immobilised ligand; 1 µM): 7.1%
COc1ncc2cc3ccccc3nc2c1C#N  remaining binding (TYK2 JH2; cell-free assay; competition with immobilised ligand; 5 µM): 99%
Cc1cnn2ncc(-c3ccnc(N(C)C)n3)c2c1  remaining binding (TYK2 JH1; cell-free assay; competition with immobilised ligand; 1 µM): 64%
CC(=O)c1c(NS(C)(=O)=O)c2cc(-c3ccc(Cl)cc3)c(-c3ccc(Cl)cc3Cl)nc2n(C)c1=O  remaining binding (TYK2 JH2; cell-free assay; competition with immobilised ligand; 1 µM): 89%
CN(C)c1ncc(F)c(-c2cnn3ncccc23)n1  remaining binding (TYK2 JH1; cell-free assay; competition with immobilised ligand; 1 µM): 87%
C[C@H](c1ccc(F)cc1)N(Cc1cccc(C(=O)O)c1)C(=O)c1cnc2ccccc2c1  remaining binding (TYK2 JH2; cell-free assay; competition with immobilised ligand; 1 µM): 92%
